Data set [1] concerns Trypanosoma cruzi. Kind of data set: Antitrypanosomal activity against bloodstream form of Trypanosoma cruzi Y trypomastigotes infected in Swiss mouse. Format: functional, organism-based.
In another data set the test system is J774. Put plainly: Cytotoxicity against mouse J774 cells after 18 hrs by MTT assay. Format: cell-based. Particulars: J774, 18 h. In a few lines: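 J774 macrophages plated at 2.5 × 10⁶ cells/mL for 1 h (5% CO₂, 37 °C), non-adherent cells washed off with RPMI 1640. Adherent cells exposed to compounds (0.1–[…]), medium alone or 3% Tween 20 in triplicate for 18 h; MTT added for 4 h, formazan dissolved in DMSO, absorbance at 540 nm; LC₅₀ reported.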

Data set [2] in a line: Selectivity index, ratio of IC50 for mouse J774 cells to IC50 for bloodstream form of Trypanosoma cruzi trypomastigote. The following applies: read-out: Ratio IC50. Format: toxicity, cell-based.
Data set [3] concerns Trypanosoma cruzi. Put plainly: Antitrypanosomal activity against Trypanosoma cruzi Tulahuen C2C4 intracellular amastigotes infected in rat L6 cells after 4 days by photometry. Format: functional, organism-based. The following applies: Tulahuen C2C4, L6, 96 h. In a few lines:
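L6 rat myoblasts seeded at 2000 cells/well in RPMI 1640 with 10% FBS and 2 mM L-glutamine; after 24 h infected with 5000 T. cruzi Tulahuen C2C4 LacZ trypomastigotes. At 48 h medium replaced with seven 3-fold serial drug dilutions spanning 0.123 to 90 µg/mL.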

Data set [4] has as its target T1, Cruzipain (Trypanosoma cruzi, UniProt P25779). Kind of data set: Inhibition of Trypanosoma cruzi cruzain. In a few lines:
(§1)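 Purified C-terminally truncated cruzain from E. coli (M15 or DH5a), 0.64 nM, in 50 mM sodium phosphate, 100 mM NaCl, 5 mM EDTA, 5 mM DTT, pH 6.5, preincubated with inhibitor 5 min at room temperature before Z-Phe-Arg-AMC. AMC release followed by fluorescence (ex 355, em 460 nm). IC₅₀ by nonlinear regression from ≥7 concentrations giving 20–85% inhibition, relative to uninhibited activity.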

For data set [5], the target named is T1, Cruzipain. Kind of data set: Inhibition of Trypanosoma cruzi C-terminally truncated cruzain expressed in Escherichia coli using Z-Phe-Arg-AMC as substrate incubated for 5 mins prior to substrate addition by spectrofluorometry. In a few lines:
as §1

Structures are written as SMILES.

T1 sequence (P25779 whole entry, the tested form may be a part): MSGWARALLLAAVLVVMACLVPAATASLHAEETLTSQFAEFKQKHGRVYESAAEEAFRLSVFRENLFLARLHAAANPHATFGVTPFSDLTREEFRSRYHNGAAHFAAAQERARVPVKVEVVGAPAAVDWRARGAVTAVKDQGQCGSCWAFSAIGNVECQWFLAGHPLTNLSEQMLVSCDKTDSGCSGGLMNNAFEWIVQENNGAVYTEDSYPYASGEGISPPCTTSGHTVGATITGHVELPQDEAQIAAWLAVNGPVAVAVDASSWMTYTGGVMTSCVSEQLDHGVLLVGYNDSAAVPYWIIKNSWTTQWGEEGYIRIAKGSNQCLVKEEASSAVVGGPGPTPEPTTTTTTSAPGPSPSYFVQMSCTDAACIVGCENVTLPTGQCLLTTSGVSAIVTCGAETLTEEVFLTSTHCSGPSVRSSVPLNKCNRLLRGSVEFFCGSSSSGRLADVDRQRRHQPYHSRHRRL

With `O=C(N/N=C/c1ccccc1O)c1ccc2ccccc2c1`, the IC50 (usually the concentration needed to halve the response being measured) with Trypanosoma cruzi [1] came out at 93 µM.
For `O=C(Cn1ccnc1[N+](=O)[O-])NCc1ccccc1` [BENZNIDAZOLE], the IC50 with J774 was determined as 3840 µM; in the data set on Trypanosoma cruzi [1], 10.8 µM; in the data set on Trypanosoma cruzi [3], 0.122 µM. Further, in data set [2], the selectivity ratio was 356.
On to `COc1cc(/C=N/NC(=O)/C=C/c2ccccc2)ccc1O`, for which the IC50 in the data set with Trypanosoma cruzi [1] came out at 127 µM; in the data set on Trypanosoma cruzi [3] it was 73 µM.
`COc1ccc(/C=N/NC(=O)/C=C/c2ccccc2)cc1`: the IC50 is above 1100 µM with Trypanosoma cruzi [1] and above 100 µM in the data set on Trypanosoma cruzi [3].
Regarding `COc1ccc2cc(O)c(C(=O)N/N=C/c3c(O)ccc4ccccc34)cc2c1`, on Cruzipain [4], the IC50 came out at 0.6 µM.
As for `COc1cc(/C=C/C(=O)N/N=C/c2ccccc2O)cc(OC)c1OC`, the IC50 with Trypanosoma cruzi [1] amounted to 78.8 µM.
`O=C(/C=C/c1ccccc1)N/N=C/c1ccccc1O`: the IC50 in the data set with J774 worked out at 420 µM; in the data set on Trypanosoma cruzi [1], 5.9 µM; at Cruzipain [5], 52.2 µM; with Trypanosoma cruzi [3] it was 6.6 µM. In data set [2], the selectivity ratio is 71.
In the data set on Trypanosoma cruzi [1], `COc1ccc(/C=C/C(=O)N/N=C/c2ccccc2O)cc1OC` showed an IC50 of 65 µM.
For `O=C(/C=C/c1ccccc1)N/N=C/c1ccccc1`, the IC50 in the data set with Trypanosoma cruzi [1] was above 1100 µM; in the data set with Trypanosoma cruzi [3], above 100 µM.
Turning to `O=C(CCc1ccccc1)N/N=C/c1ccccc1O`, the IC50 with J774 is 1630 µM; with Trypanosoma cruzi [1], 18 µM; at Cruzipain [5], above 100 µM. The selectivity ratio in data set [2] was found to be 90.
Taken in the same sequence, the figures for `COc1cc(/C=N/NC(=O)/C=C/c2cc(OC)c(OC)c([N+](=O)[O-])c2)cc([N+](=O)[O-])c1O` were 1860 µM, 16 µM, 44.7 µM and 116.
Take `COc1cc(/C=C/C(=O)N/N=C/c2ccccc2)cc([N+](=O)[O-])c1O`: the IC50 in the data set on Trypanosoma cruzi [1] came out at 79 µM.
Still for that read-out and setting: in the case of `COc1cc(/C=N/NC(=O)/C=C/c2ccc3c(c2)OCO3)cc([N+](=O)[O-])c1O` it was above 1100 µM.
With `O=C(/C=C/c1ccccc1)N/N=C/c1ccc(F)cc1`, the IC50 in the data set on Trypanosoma cruzi [1] was above 1100 µM; in the data set on Trypanosoma cruzi [3], above 100 µM.
Consider `COc1cc(/C=C/C(=O)N/N=C/c2ccccc2O)cc([N+](=O)[O-])c1OC`, for which the half-maximal inhibitory concentration (IC50) in the data set with J774 turned out to be 550 µM; in the data set with Trypanosoma cruzi [1], 17 µM; on Cruzipain [5], 83.9 µM. Moreover, in data set [2], the selectivity ratio was 32.
In turn, `COc1cc(/C=N/NC(=O)CCc2ccccc2)cc([N+](=O)[O-])c1O` came in with an IC50 in the data set on Trypanosoma cruzi [1] above 1100 µM.
Consider `COc1cc(/C=N/NC(=O)/C=C/c2ccccc2)cc([N+](=O)[O-])c1O`, for which the IC50 was above 1100 µM in the data set on Trypanosoma cruzi [1] and 40 µM with Trypanosoma cruzi [3].
For `O=C(/C=C/c1ccc2c(c1)OCO2)c1ccc(Br)cc1`, the IC50 against Cruzipain [4] is 20 µM.
Regarding `O=C(/C=C/c1ccccc1)N/N=C/c1ccc(Br)cc1`, the IC50 in the data set with Trypanosoma cruzi [1] is above 1100 µM.
For `COc1ccc(/C=N/NC(=O)/C=C/c2ccccc2)cc1O`, the results for the IC50 with Trypanosoma cruzi [1] and in the data set with Trypanosoma cruzi [3] were above 1100 µM and above 100 µM, respectively.
On to `O=C(/C=C/c1ccc2c(c1)OCO2)N/N=C/c1ccccc1O`, for which the IC50 in the data set on J774 was determined as 281 µM; in the data set with Trypanosoma cruzi [1] it was 5.6 µM; against Cruzipain [5], 74.8 µM. Moreover, the selectivity ratio in data set [2] is 50.
With `COc1cc(/C=N/NC(=O)c2ccc3ccccc3c2)cc([N+](=O)[O-])c1O`, the IC50 in the data set with Trypanosoma cruzi [1] turned out to be 93 µM.
Turning to `O=C(/C=C/c1ccccc1)N/N=C/c1ccc([N+](=O)[O-])cc1`, the half-maximal inhibitory concentration (IC50) in the data set with Trypanosoma cruzi [1] is above 1100 µM; in the data set on Trypanosoma cruzi [3], 81 µM.
In the case of `O=C(/C=C/c1ccccc1)N/N=C/c1ccc(O)c(O)c1`, the IC50 is 107 µM in the data set on Trypanosoma cruzi [1] and above 100 µM in the data set on Trypanosoma cruzi [3].
Take `COc1cc(/C=N/NC(=O)/C=C/c2cc(OC)c(OC)c(OC)c2)cc([N+](=O)[O-])c1O`: the IC50 turned out to be 2410 µM in the data set with J774, 18 µM with Trypanosoma cruzi [1] and 45.9 µM against Cruzipain [5]. The selectivity ratio in data set [2] was determined as 134.
Consider `O=C(/C=C/c1ccccc1)N/N=C/c1ccc(O)cc1`, for which the IC50 in the data set with Trypanosoma cruzi [1] was above 1100 µM; in the data set with Trypanosoma cruzi [3], above 100 µM.
The compound `COc1ccc(/C=C/C(=O)N/N=C/c2cc(OC)c(O)c([N+](=O)[O-])c2)cc1OC` returned an IC50 with Trypanosoma cruzi [1] above 1100 µM.
On to `O=C(/C=C/c1ccccc1)N/N=C/c1ccc2c(c1)OCO2`, for which the IC50 is above 1100 µM with Trypanosoma cruzi [1] and 61 µM in the data set with Trypanosoma cruzi [3].
The matching figures for `O=C(/C=C/c1ccccc1)N/N=C/c1ccc(Cl)cc1`: above 1100 µM and above 100 µM.
Taken in the same sequence, the figures for `COc1ccc(/C=N/NC(=O)/C=C/c2ccccc2)cc1OC` were above 1100 µM and above 100 µM.
As for `COc1cc(/C=N/NC(=O)/C=C/c2ccccc2)cc(OC)c1OC`, the IC50 in the data set with Trypanosoma cruzi [1] is 71 µM; in the data set with Trypanosoma cruzi [3], 70 µM.
